Assay results gathered from unrelated publications.
Lines come from different studies, so protocols differ.
BAZ1B: Tyrosine-protein kinase BAZ1B (BAZ1B, Homo sapiens, UniProt Q9UIG0)
HDAC8: Histone deacetylase 8 (HDAC8, Homo sapiens, UniProt Q9BY41)
CDK11B: Cyclin-dependent kinase 11B (CDK11B, Homo sapiens, UniProt P21127)
murD: UDP-N-acetylmuramoylalanine--D-glutamate ligase (murD, Escherichia coli K-12, UniProt P14900)
BRD4 BD1: Bromodomain-containing protein 4, BD1 (BRD4, Homo sapiens, UniProt O60885)

Cc1cc2c(cc1N1C(=O)c3cccc4c(Cl)ccc(c34)C1=O)n(C)c(=O)n2C
ΔTm (BAZ1B; thermal stability; DSF; 10 µM): -1 °C

Nc1ncnc2c1ncn2[C@@H]1O[C@H](CO)[C@@H](O)[C@H]1O
inhibition (HDAC8; enzyme activity; inhibitor; 10 µM): -15.9%

Nc1ncnc2occ(-c3ccc(NC(=O)Nc4cc(C(F)(F)F)ccc4F)cc3)c12
remaining signal (CDK11B; cell-free assay; 20 µM): 0.4%

O=c1c(O)c(-c2ccc(O)cc2)oc2cc(O)cc(O)c12
inhibition (HDAC8; enzyme activity; inhibitor; 10 µM): 66.3%

O=[N+]([O-])c1ccccc1S(=O)(=O)Oc1ccccc1C=NNS(=O)(=O)c1ccc2ccccc2c1
remaining activity (murD; enzyme activity; inhibitor; absorbance; 50 µM): 71%

Cc1ccc(C(=O)Nc2ccc(CN3CCN(C)CC3)c(C(F)(F)F)c2)cc1C#Cc1cnc2cccnn12
remaining activity (CDK11B; enzyme activity; 23.5 nM): 79%

CC(C)[C@@H]1NC(=O)[C@@H]2CCCN2C(=O)[C@H](Cc2ccccc2)NC(=O)CSC[C@@H](C(=O)N[C@@H](Cc2ccc(O)cc2)C(N)=O)NC(=O)[C@H](Cc2c[nH]c3ccccc23)NC(=O)[C@H](CCCCN)NC(=O)[C@H](Cc2ccccc2)N(C)C(=O)[C@H](Cc2ccccc2)NC1=O
ΔTm (BRD4 BD1; thermal stability; DSF; 200 µM): -0.27 °C

Oc1ccc(-c2nc(-c3ccncc3)c(-c3ccc(F)cc3)[nH]2)cc1
ΔTm (BRD4 BD1; thermal stability; DSF; 10 µM): 0.55 °C

CN(C)CCN1CCN(c2nc(NCc3cccc(Cl)c3)c3cc(-c4ccc(=O)n(C)c4)ccc3n2)CC1
ΔTm (BRD4 BD1; thermal stability; DSF; 250 µM): 15 °C

O=C(Nc1ccc(C=NNS(=O)(=O)c2ccc3ccccc3c2)cc1)c1ccc([N+](=O)[O-])cc1
remaining activity (murD; enzyme activity; inhibitor; absorbance; 50 µM): 81%

NS(=O)(=O)c1ccc(Nc2nc(-c3ccc(F)cc3)c3ccccc3n2)cc1
remaining binding (Histone acetyltransferase KAT2B (KAT2B, Homo sapiens, UniProt Q92831); binding; competition with immobilised ligand; 1 µM): 80%

O=[N+]([O-])c1cccc(COc2ccccc2C=NNS(=O)(=O)c2ccc3ccccc3c2)c1
remaining activity (murD; enzyme activity; inhibitor; absorbance; 50 µM): 70%

CCCOc1ccc(OC)c(F)c1C(=O)c1ccc(C(=O)N[C@@H]2CNC[C@H]2NC(=O)c2ccc3[nH]ncc3c2)cc1
remaining activity (cGMP-dependent protein kinase 1 (PRKG1, Homo sapiens, UniProt Q13976); enzyme activity; inhibitor; 10 µM): -6%

Cc1cnc(Nc2ccc(OCCN3CCCC3)cc2)nc1Nc1cccc(S(=O)(=O)NC(C)(C)C)c1
ΔTm (Bromodomain-containing protein 4, BD2 (BRD4, Homo sapiens, UniProt O60885); thermal stability; DSF; 10 µM): 3.11 °C

N#Cc1ccc(COc2ccccc2C=NNS(=O)(=O)Cc2ccccc2F)cc1
remaining activity (murD; enzyme activity; inhibitor; absorbance; 100 µM): 39%

C[S+]([O-])c1ccc(-c2nc(-c3ccncc3)c(-c3ccc(F)cc3)[nH]2)cc1 (centres unmarked)
ΔTm (BAZ1B; thermal stability; DSF; 10 µM): 0.29 °C

O=C(Nc1ccc(C=NNS(=O)(=O)c2ccc3ccccc3c2)cc1)c1ccccc1
remaining activity (murD; enzyme activity; inhibitor; absorbance; 100 µM): 56%
